Assay results of several laboratories.
Each line is one published result; the experiments were not run side by side.
Target: Inhibitor of nuclear factor kappa-B kinase subunit beta (IKBKB, Homo sapiens, UniProt O14920)

SMILES	read-out	action	technique	tested at	measurement	value
Cc1ccc(Nc2nccc(N(C)c3ccc4c(C)n(C)nc4c3)n2)cc1S(N)(=O)=O	enzyme activity	inhibitor		0.3 µM	inhibition	3%
O=C(Nc1cccnn1)N1CC(C/C=C/c2cncc(Oc3ccc(C(F)(F)F)cn3)n2)C1	cell-free assay		competition with immobilised ligand	1 µM	remaining binding	94%
COc1cc2ncnc(Nc3ccc(Oc4ccccc4)cc3C)c2cc1OC	enzyme activity	inhibitor		1 µM	inhibition	1%
O=C(CSc1nc2nccnc2c(=O)n1CCc1ccccc1)Nc1nccs1	enzyme activity	inhibitor		10 µM	inhibition	12%
c1ccc(CNc2nc(N3CCOc4ccccc43)nc3c2CCCC3)cc1	target engagement in cells	inhibitor	chemoproteomics	20 mM	inhibition	-6.4%
N#CC1(c2ccccn2)CCN(Cc2cc(C(=O)N3CCCC3)c(=O)n3ccccc23)CC1	cell-free assay		competition with immobilised ligand	1 µM	remaining binding	99%
Cn1c2c(Cl)c(Cl)ccc2c2cn[nH]c(=O)c21	thermal stability		DSF	10 µM	ΔTm	-0.1 °C
FC(F)(F)Oc1cccc(-c2cnc3ccc(-c4ccncc4)nn23)c1	enzyme activity	inhibitor	radiometric	5 µM	activity vs control	84%
O=C(Nc1cnn(-c2csc(C(=O)NC3COC3)c2)c1)Nc1ccccc1Cl	enzyme activity	inhibitor		5 µM	remaining activity	95.6%
CC(C)(C)C(=O)c1sc(NC2CCCCC2)nc1N	enzyme activity	inhibitor		10 µM	remaining activity	99%
CCC(=O)N[C@@H]1CC[C@H](C(=O)N(C)c2ccc(-c3nc4ccccc4o3)cc2)C1	cell-free assay		competition with immobilised ligand	1 µM	remaining binding	100%
C=CC(=O)Nc1cc(Nc2nccc(Nc3cc(Cl)c(F)cc3C(C)(C)O)n2)c(OC)cc1N1CC[C@@H](N(C)C)C1	enzyme activity	inhibitor		1 µM	inhibition	-5%
COc1ccc2c(c1)O[C@@H](c1ccc(OC)c(OC)c1)C[C@H]2NC(=O)C1(c2ccc3c(c2)OC(F)(F)O3)CC1	cell-free assay		competition with immobilised ligand	1 µM	remaining binding	95%
Cc1cnc(NC2CCOCC2)nc1-n1cnc(C(=O)NC(CN)c2cc(F)cc(Cl)c2)c1 (centres unmarked)	enzyme activity	inhibitor	radiometric	1 µM	remaining activity	100%
N#CCCc1ccc2c(c1)-c1[nH]c3ccc([N+](=O)[O-])cc3c1CC(=O)N2	cell-free assay			0.5 µM	remaining signal	96.3%
CCS(=O)(=O)c1cc2cc(C[C@@](O)(CC(C)(C)c3ccc(F)cc3C(N)=O)C(F)(F)F)[nH]c2cn1	cell-free assay		competition with immobilised ligand	1 µM	remaining binding	83%
Cc1ccc(C(=O)Nc2ccc(CN3CCN(C)CC3)c(C(F)(F)F)c2)cc1C#Cc1cnc2cccnn12	enzyme activity	inhibitor		23.5 nM	remaining activity	37%
CN(C)C1CCN(CC#Cc2nn(C3CCCC3)c3nc(NCc4ccccc4)ncc23)C1 (centres unmarked)	enzyme activity	inhibitor	FRET	10 µM	inhibition	2%
COc1cccc2c(NCc3ccccc3)nc(-n3c(N)nc4ccccc43)nc12	target engagement in cells	inhibitor	chemoproteomics	20 mM	inhibition	-13.4%
FC(F)c1nc2ccccc2n1-c1nc(N2CCOCC2)nc(N2CCOCC2)n1	enzyme activity	inhibitor		10 µM	remaining activity	94%
CNC(=O)c1cc(Oc2ccc(NC(=O)Nc3ccc(Cl)c(C(F)(F)F)c3)cc2)ccn1	enzyme activity	inhibitor		0.3 µM	inhibition	-5%

SMILES	read-out	action	technique	tested at	measurement	value
O=C1c2ccccc2-c2n[nH]c3cccc1c23	enzyme activity	inhibitor		0.5 µM	activity vs control	75.8%
Oc1cccc(-c2nc(N3CCOCC3)c3oc4ncccc4c3n2)c1	enzyme activity	inhibitor		10 µM	remaining activity	74%
Nc1nc(NC2CCCCC2)sc1C(=O)c1ccccc1	enzyme activity	inhibitor		10 µM	remaining activity	70%
O=C(Nc1cccnn1)N1CCC(=Cc2cccc(Oc3ccc(C(F)(F)F)cn3)c2)CC1	cell-free assay		competition with immobilised ligand	1 µM	remaining binding	83%
COc1cc(Nc2cnc(C#N)c(O[C@H](C)CN(C)C)n2)ncc1-c1cnn(C)c1	enzyme activity	inhibitor	radiometric	1 µM	remaining activity	96%
CCCS(=O)(=O)Nc1ccc(F)c(C(=O)c2c[nH]c3ncc(-c4ccc(Cl)cc4)cc23)c1F	enzyme activity	inhibitor		1 µM	inhibition	< 10%
Cn1c2c(c3ccc(Cl)c(Cl)c31)C(C#N)C(C)(C)NC2=O (centres unmarked)	thermal stability		DSF	10 µM	ΔTm	-0.4 °C
O=c1cc(-c2cccc3c2Sc2ccccc2S3)oc(N2CCOCC2)c1	enzyme activity	inhibitor		0.5 µM	remaining activity	101%
CCOCCn1cc(C(=O)Nc2ccc(-n3nc(-c4cccnc4)cc3C(F)(F)F)cn2)ccc1=O	cell-free assay		competition with immobilised ligand	1 µM	remaining binding	100%
Cc1ccc(NC(=O)c2ccc(CN3CCN(C)CC3)cc2)cc1Nc1nc(-c2cccnc2)cs1	cell-free assay			0.5 µM	remaining signal	97.8%
CCCOc1ccc(OC)c(F)c1C(=O)c1ccc(C(=O)N[C@@H]2CNC[C@H]2NC(=O)c2ccc3[nH]ncc3c2)cc1	enzyme activity	inhibitor		10 µM	remaining activity	62%
CCN(CC)CCNC(=O)c1c(C)[nH]c(/C=C2\C(=O)Nc3ccc(F)cc32)c1C	enzyme activity	inhibitor		0.3 µM	inhibition	-1%
N#CC1c2c([nH]c3c(Cl)c(Cl)ccc23)C(=O)NC12CCCCC2 (racemic)	thermal stability		DSF	10 µM	ΔTm	0.6 °C
Cc1sc(C(=O)NC2COC2)cc1-n1cc(NC(=O)Nc2c(F)cccc2Cl)cn1	enzyme activity	inhibitor		10 µM	remaining activity	86.8%
C[C@@H]1CN(c2cc(-c3nn(C)c4ccc(OC5(C)CC5)cc34)ncn2)C[C@H](C)O1	cell-free assay		competition with immobilised ligand	1 µM	remaining binding	76%
CCC1(CC)NC(=O)c2c(c3ccc(Cl)c(Cl)c3n2C)C1C#N (centres unmarked)	thermal stability		DSF	10 µM	ΔTm	0.1 °C
CCN(CC)CCNC(=O)c1c(C)[nH]c(/C=C2\C(=O)Nc3ccc(Cl)cc32)c1C	enzyme activity	inhibitor		0.5 µM	remaining activity	101%
Cn1c2c(Cl)c(Cl)ccc2c2cc(N)[nH]c(=O)c21	thermal stability		DSF	10 µM	ΔTm	-0.6 °C
CC(C)(C)c1nc2c(s1)c1nc(N)ncc1c1ccc(NS(=O)(=O)c3c(F)cccc3F)c(F)c12	enzyme activity	inhibitor	radiometric	1 µM	remaining activity	79%
CC(C)(O)[C@H]1CC[C@H](Nc2ccc3ncc(-c4cccc(C(F)(F)F)c4)n3n2)CC1	enzyme activity	inhibitor		1 µM	remaining activity	95.4%
